Here are results for seven compounds from paper PMC7856085 (Archives of biochemistry and biophysics, 2020).

As a reminder, the Ki is the dissociation constant of the complex between target and ligand, obtained from inhibition or displacement. For orientation: Km means the concentration of substrate that gives half-maximal velocity.

One assay relates to SmPutA. Put plainly: Fluorescence-based thermal shift assay. The assay is classed as binding, Sinorhizobium meliloti. The conditions noted are these: compound at 62.5 mM; ligand-free SmPutA T1/2 40.2 °C.
In assay [1] the target is GSALDH activity of SmPutA (Sinorhizobium meliloti, UniProt F7X6I3). Put plainly: GSALDH activity measurements. The assay is classed as biochemical. The settings on record: for Ki / α: P5C variable substrate.
For assay [2], the system named is GSALDH active site of SmPutA. Put plainly: Co-crystallization / electron density in the GSALDH active site. Set-up: species or system Sinorhizobium meliloti. The conditions noted are these: co-crystallization at 50 mM. The method in brief: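 Recombinant SmPutA (expressed in E. coli) at 6 mg/mL in 50 mM Tris pH 8.0, 50 mM NaCl, 5% glycerol, 0.5 mM TCEP. Sitting-drop co-crystallization at 13 °C against 19% PEG-3350, 0.2 M ammonium sulfate, 0.1 M MgCl2, 0.1 M HEPES pH 8.0, 0.1 M sodium formate. Ligand at 50 mM, with or without 10 mM NAD+. Cryoprotected with added 15% PEG-200. Ligand density checked with polder omit maps.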

A further assay addresses mammalian GSALDH. The conditions noted are these: competitive with P5C; cited from earlier work.
Setting [3] is: Competitive model, NAD+ fixed at 0.2 mM.
[4] abbreviates: Mixed model, NAD+ fixed at 0.2 mM.
Where [5] appears, read: Uncompetitive model, NAD+ fixed at 0.2 mM.

For the compound `O=C(O)[C@H]1C[C@@H](O)CN1` [CHDP, cis-4-hydroxy-D-proline], the “ΔT1/2 (increase of midpoint of stability curve)” value in the assay with SmPutA worked out at 4.0 °C. The inhibition constant (Ki) in assay [1] (setting [3]) was determined as 8 mM; in assay [1] (setting [4]), 25 mM. In assay [1] (setting [4]), this compound came in with a α of 0.9 ± 0.5.

Consider `O=C(O)[C@@H]1C[C@H](O)CN1` [CHLP, cis-4-hydroxy-L-proline], for which the “ΔT1/2 (increase of midpoint of stability curve)” value with SmPutA was determined as 2.1 °C. Also, the “Inhibition of the GSALDH activity of SmPutA” value in assay [1] (fit to competitive model, L-P5C variable substrate, NAD+ fixed) was “does not inhibit”. The “Binding to GSALDH site (electron density)” value in assay [2] is reported as “does not bind GSALDH”.

Regarding `O=C(O)[C@H]1CCCN1` [D-Pro, D-proline], the values for the inhibitory constant (Ki) in assay [1] (setting [3]) and in assay [1] (setting [5]) were 1.5 ± 0.5 mM and 4.5 ± 0.2 mM, respectively.

As for `O=C(O)C1CCC=N1` [L-P5C, Δ^1-pyrroline-5-carboxylate], the Km in assay [1] (substrate of GSALDH activity of SmPutA, NAD+ fixed at 0.2 mM) came to 300 ± 100 µM.

Take `O=C(O)[C@@H]1CCCN1` [L-Pro, L-proline]: the inhibitory constant (Ki) on mammalian GSALDH was 3 mM; in assay [1] (setting [3]), 11 mM; in assay [1] (setting [5]), 19 mM.

In the case of `O=C(O)[C@H]1C[C@H](O)CN1` [THDP, trans-4-hydroxy-D-proline], the “ΔT1/2 (increase of midpoint of stability curve)” value in the assay on SmPutA is 5.6 °C. This compound showed a Ki in assay [1] (setting [3]) of 4.5 ± 0.5 mM. In assay [1] (setting [4]), this compound displayed an inhibition constant (Ki) of 10 mM and a α of 1.6 ± 0.4.

Regarding `O=C(O)[C@@H]1C[C@@H](O)CN1` [THLP, trans-4-hydroxy-L-proline], the “ΔT1/2 (increase of midpoint of stability curve)” value in the assay with SmPutA was found to be 2.9 °C. Further, the Ki in assay [1] (setting [3]) stood at 7 mM. Also, in assay [1] (setting [4]), the affinity corresponds to a Ki of 27 mM and the α came out at 0.6 ± 0.1.
